A selection: hits, their analogues and other compounds. The true share with any hit is near 2.1%.
MsrA inhibitor = inhibits bovine methionine sulfoxide reductase A. purified bovine MsrA, absorbance read-out. inhibition, % at 15.5 µM. hit rate 0.75% among 360,000; in the data active = inhibition above about 4.5%;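 also: 0% = vehicle wells with enzyme and 100% = reference inhibitor wells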
bovine MsrA act = bovine methionine sulfoxide reductase A activation; purified bovine MsrA, absorbance read-out; activation, % at 10.6 µM; hit rate 0.3% among 360,000; AID 602163; in the data active = activation above about 7.5%;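 also: 0% = vehicle and 100% = reference activator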
IMP-1 inhibitor = blocks Pseudomonas aeruginosa IMP-1 metallo-beta-lactamase; inhibition, % at 5.6 µM; purified IMP-1, nitrocefin hydrolysis, epi-absorbance fluorescence; hit rate 0.45% among 290,000;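 active = inhibition above the mean plus 3 SD of all compounds in the same screening run, cut at about 4.5% in these data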;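 also: 0% = IMP-1 with DMSO and 100% = DMSO wells lacking enzyme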
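System: Purified IMP-1 | Read-out basis: Percent enzyme inhibition | Controls: IMP-1 with DMSO as 0%, enzyme-free DMSO as 100% | Replicates: One well per compound | Doses: 5.6 µM nominal single concentration | Detection: Epi-absorbance fluorescence, 480 nm excitation, 530 nm emission | Incubation: 25 °C, 15 min preincubation, 25 min reaction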
PKA-R1A activ = activators of PKA-R1A complex | hit rate 0.083% among 340,000 | activation, % at 11.4 µM | PKA-R1A dissociation, Cy5-IP20 fluorescence polarization; scaled: DMSO 0%, 113 µM cGMP 100% | AID 504707 | P00514+P68181;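 active = percent activation above the mean of all tested compounds plus 3 SD, cut at about 19% in these data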;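 also: higher means more PKAc released from R1A so a rise in polarization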
PKA-R2B act = PKA-R2B complex activation; PKA-R2B holoenzyme dissociation, Cy5-IP20 fluorescence polarization; R2B truncated from residue 108, S112A mutant; 0% DMSO only, 100% 113 µM cGMP; activation, % at 11.4 µM; AID 504700; hit rate 0.079% among 340,000; P22694+P31323;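 active = activation above a cutoff set at the mean over all compounds plus 3 SD, cut at about 18% in these data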;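 also: higher means more holoenzyme dissociation and a rise in polarization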
Target sequence (P31323 whole entry, looked up, other chains not shown, the tested form may be a part): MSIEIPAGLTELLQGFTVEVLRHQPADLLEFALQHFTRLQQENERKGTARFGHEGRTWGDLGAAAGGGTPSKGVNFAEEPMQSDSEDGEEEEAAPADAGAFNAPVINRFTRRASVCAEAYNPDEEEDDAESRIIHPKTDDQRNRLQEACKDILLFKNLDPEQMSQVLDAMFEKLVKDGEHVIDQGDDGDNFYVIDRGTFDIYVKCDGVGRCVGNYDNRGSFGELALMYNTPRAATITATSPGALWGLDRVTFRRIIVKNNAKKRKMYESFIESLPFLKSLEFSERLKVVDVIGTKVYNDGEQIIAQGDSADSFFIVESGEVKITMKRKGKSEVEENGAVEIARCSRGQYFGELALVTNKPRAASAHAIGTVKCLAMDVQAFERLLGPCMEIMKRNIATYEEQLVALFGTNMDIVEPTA
VIM-2 inhibitor = blocks Pseudomonas aeruginosa VIM-2 metallo-beta-lactamase. purified VIM-2, nitrocefin hydrolysis, epi-absorbance fluorescence. inhibition, % at 5.6 µM. hit rate 0.89% among 290,000. AID 1527;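 active = inhibition above the mean of all tested compounds plus 3 SD, cutoff set per screening run, cut at about 7.5% in these data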;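 also: red hydrolysis product quenches plate fluorescence so inhibitors raise well fluorescence; 0% = enzyme with DMSO and 100% = DMSO without enzyme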
* hit, by the source's call; . = no result given.

SMILES | MsrA inhibitor | bovine MsrA act | IMP-1 inhibitor | PKA-R1A activ | PKA-R2B act | VIM-2 inhibitor
CC(C)(C)n1nc(C2CC2)cc1NC(=O)Nc1ccccc1 | 1 | . | . | . | . | .
CC(C(=O)Nc1ccccc1)c1ccc(-c2ccccc2)c(F)c1 (stereo unspecified) | . | -1 | 0 | -6 | -4 | 0
COc1cc(/C=C(\C#N)C(=O)c2c[nH]c3ccccc23)cc(OC)c1O | 3 | -3 | 4.8* | -4 | 2 | -3
CC(=O)C1=C(C)N(Cc2ccc(F)cc2)C(=S)NC1c1cccc(Cl)c1 (stereo unspecified) | 0 | . | . | . | . | .
NC(=S)c1ccc[n+]([O-])c1 | 0 | 1 | . | -3 | -5 | .
COc1ccc(NC(=O)/C(C#N)=C/c2cc(C)n(-c3ccc(N4CCOCC4)c([N+](=O)[O-])c3)c2C)cc1 | -1 | -4 | -2 | -18 | -2 | -1
COC(=O)c1ccc2[nH]c([C@H](C)O)c([C@H](C)O)c2c1 | 1 | -4 | 4.7* | -5 | -10 | 5
CCn1c(=O)c2sccc2n2c(CCCC(=O)N3CCN(c4ccccn4)CC3)nnc12 | 0 | -13 | 0 | 8 | 1 | 8.8*
Cn1c(=O)c(NC2CCCCC2)c2c3c(cccc31)C(=O)c1ccccc1-2 | 0 | -4 | 5.9* | -9 | 4 | 7
COc1cccc(Nc2cc(C)nc3nc(C)nn23)c1 | 0 | -6 | -1 | -12 | 3 | 11*
CN(N=Nc1nc[nH]c1C(N)=O)C1CCCCC1 | 4.6* | -16 | . | . | . | .
CN(C)CCCN1C(=O)C(=O)/C(=C(/O)c2ccncc2)C1c1cccc(Br)c1 (stereo unspecified) | 2 | -4 | -2 | -9 | -4 | -2
O=C(CN1C(=O)/C(=C\C=C\c2ccccc2)SC1=S)Nc1ccc(F)cc1 | 0 | -6 | 0 | 0 | -13 | 0
CC(=O)c1ccc(-c2ccc(C(=O)N3CCC(C(N)=O)CC3)o2)cc1 | 7.6* | -4 | . | -2 | 0 | .
COC(=O)c1ccc(S(=O)(=O)N2CCCN(Cc3ccccc3)CC2)n1C | 2 | -1 | -3 | -3 | 2 | -2
COC(=O)C[C@@H]1CC[C@H](NC(=O)c2ccccc2)[C@@H](CO)O1 | -1 | . | . | . | . | .
CC(O)(CS(=O)(=O)Cc1ccccc1)C(=O)Nc1cccc(C(F)(F)F)c1 (stereo unspecified) | 0 | 10* | -3 | -10 | -5 | -1
Cc1cc2ncn(S(=O)(=O)N3CCOCC3)c2cc1C | 1 | -5 | 4.5* | -15 | -6 | 0
COc1cccc(NC(=O)COc2ccc(C(=S)N3CCN(C)CC3)cc2OC)c1 | 0 | 0 | 1 | 6 | -6 | 8.3*
O=C(COC(=O)CNC(=O)c1ccccc1)NC1CCCC1 | 0 | -1 | . | 4 | -10 | .
CC(=O)NC(=S)Nc1ccccc1C(=O)Nc1ccccc1 | 2 | -6 | 28* | -13 | 1 | 0
CCOC(=O)c1ccccc1Nc1cc(C)nc2nc(C)nn12 | 1 | -12 | -2 | 8 | -5 | 9.5*
O=S(=O)(Nc1ccc2c3c(cccc13)CC2)c1ccc(F)cc1 | -1 | -2 | 7.8* | -1 | -7 | 0
C/C(=N\NS(=O)(=O)c1ccc([N+](=O)[O-])cc1)c1ccc(NC(=O)c2ccco2)cc1 | 4.6* | -4 | 0 | -2 | 0 | 0
O=C(CCC1CCN(C(=O)C2CC=CCC2)CC1)Nc1ccccc1 (stereo unspecified) | 0 | -2 | . | -12 | -4 | .
COc1ccccc1-c1cc(C2CC2)nc(N)c1C#N | 3 | -4 | 2 | 3 | 1 | 0
CCN(CC)c1ccc(C=C(c2nnnn2-c2ccc(C)cc2)c2nnnn2-c2ccc(C)cc2)cc1 | 0 | -4 | 52* | -9 | -2 | -3
O=C(O)C1C2CCC(CC2)C1C(=O)N1CCN(Cc2ccc(F)cc2)CC1 (stereo unspecified) | 1 | -2 | 15* | 7 | 13 | 0
Cc1ccccc1N1CCN(S(=O)(=O)CC23CCC(CC2=O)C3(C)C)CC1 (stereo unspecified) | -1 | 1 | -4 | -1 | -3 | -2

From PubChem BioAssay
